# Assay outcomes (PubChem)
# Beta apoptosis: beta cell apoptosis inhibition | INS-1E cytokine-induced death, ATP luminescence, 48 h; percent of positive-control rescue, neutral wells zero | protection from apoptosis, % (test concentration not listed) | 300,000 compounds, 0.8% hits;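 active = Every replicate reaches about 75%, or at least half do and their mean reaches it too, limit read from the data; inconclusive = At least half of replicates reach the limit but their mean does not; inactive = Under half of replicates reach the limit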;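 also: 0% = cytokine-treated negative control wells and 100% = positive control rescue; higher means more ATP so stronger rescue from cytokine killing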
# NLRP3 yeast inh: blocks the NALP3 inflammasome reconstituted in yeast; Yeast reconstituted NLRP3/ASC/caspase-1, beta-gal luminescence, 24 h; inhibition, % at 10 µM; 330,000 compounds, 0.39% hits; AID 2825;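 active = inhibition of 50% or more; inactive = inhibition below 50%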;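 also: plate controls were induced DMSO wells for no effect and uninduced yeast grown without galactose for full effect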
# Mdm2 MdmX PPI: disrupts the human Mdm2-MdmX interaction; O15151+Q00987; inhibition, % at 8 µM; 330,000 compounds, 3% hits; SaOS-2 split-luciferase Mdm2/MdmX complementation, luminescence; AID 485346;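 active = inhibition of at least 50% at 8 µM in the primary screen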
# Calb FLC: C. albicans growth modulation with fluconazole; C. albicans CaCi-2 (fluconazole-resistant clinical isolate) + fluconazole, Alamar Blue growth, 48 h; growth inhibition, % (no concentration beside the values); 300,000 compounds, 0.57% hits; AID 1979;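 active = growth inhibition above about 58% in most replicates, limit read from the data, passing the limit was not always enough; inconclusive = exactly half the replicates above a set limit; inactive = most replicates below a set limit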;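 also: all wells also contain fluconazole at 8 µg/ml as a sub-toxic cotreatment; 0% = median of DMSO wells and 100% = median of geldanamycin control wells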
# T cruzi repl: T. cruzi replication inhibition | T. cruzi beta-gal in NIH3T3, luminescence, 90 h | inhibition, % (test concentration not listed) | 300,000 compounds, 1.4% hits | AID 1885;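 active = mean inhibition across valid replicates above about 55%, limit read from the data; inconclusive = mean below that limit but half or more replicates reach it; inactive = mean below it, under half of replicates reach it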;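 also: signal also drops with host cell toxicity which is not excluded here; 0% = plate median of DMSO wells and 100% = zero luminescence signal; higher percent means less beta-gal luminescence so fewer parasites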
#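 Material: NIH/3T3 host cells with β-galactosidase reporter T. cruzi; Input: 5,000 host fibroblasts per well; Medium: DMEM, 2% fetal bovine serum; Compound: 50 nL DMSO compound solution per well; Schedule: 3 h host attachment, then at least 90 h co-culture; Detection: luminescent β-galactosidase signal after 60 min lysis.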
# CSC inhib: cancer stem cell inhibition; AID 2717; cancer stem cell-like cells viability, luminescence; 300,000 compounds, 1.1% hits; inhibition, % at 7.5 µM; in the data active = inhibition above about 75%; inconclusive = no clear call, values can overlap the other calls; tested in HMLE shEcad cells
# Mdm2 MdmX conf: human Mdm2/MdmX binding inhibition, confirmed | shares compounds with Mdm2 MdmX PPI | luminescent assay | inhibition, % at 8 µM | 10,000 compounds, 55% hits | AID 489028; in the data active = inhibition above about 40%
# FLuc counter: counter-screen for Mdm2/MdmX inhibitors: full-length luciferase; SaOS-2 full-length luciferase counterscreen, luminescence; AID 504607; shares compounds with Mdm2 MdmX PPI; inhibition, % at 8 µM; 6,200 compounds, 77% hits;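 active = mean inhibition at 8 µM reaching about 37%, which flags the compound as non-specific, limit read from the data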;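 also: p53-null SaOS-2 cells with luciferase driven by a doxycycline-inducible promoter; compound on cells about two nights before reading with doxycycline added after day one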
# Active calls of the source: *; u = inconclusive; x = no result shown; ! = a repeat was not active. Only some compounds are listed: those with a hit (about 5.3% of all), similar ones and a draw of the others.
SMILES,Beta apoptosis,NLRP3 yeast inh,Mdm2 MdmX PPI,Calb FLC,T cruzi repl,CSC inhib,Mdm2 MdmX conf,others
O=C(CN(Cc1ccccc1)C(=O)CCl)c1cccc(Br)c1,10,20,100*,x,x,16,80*,FLuc counter=60*
NS(=O)(=O)c1ccc(N2N=C(c3ccccc3)CC2c2ccccc2)cc1 (centres undefined),6,1,12,13,10,42,x,
Cc1ccc(C(NC(=O)NC(C)c2ccccc2)C(Cl)(Cl)Cl)cc1F (centres undefined),17,14,55*,-10,38,-1,58*,FLuc counter=40*
C=CCc1cccc(/C=N/NC(=O)CNc2ccccc2)c1O,90*,16,56*,-6,52,63,55*,FLuc counter=33
O=c1c2cccnc2[nH]c(=S)n1CCCN1CCN(c2ccccc2F)CC1,3,9,33,8,-8,-2,x,
Nc1c2nc(-c3ccccc3)[nH]c(=O)c2nc(=O)n1-c1ccccc1,5,13,63*,5,9,0,12,
CC(=O)N(CN1C(=O)c2ccccc2C1=O)c1cccc(C)c1,-2,1,8,-12,-6,-6,x,
C/C(=N\NC(=O)Cc1ccc(Cl)cc1)c1ccccc1O,68,28,57*,-11,63*,9,44*,FLuc counter=43*
O=C(Cn1c(=O)n(Cc2ccccc2)c(=O)c2ccccc21)NCc1ccco1,2,14,1,-11,0,-6,x,
C[C@@H]1CN([C@@H](C)CO)C(=O)Cc2cc(NS(=O)(=O)c3ccccc3)ccc2O[C@H]1CN(C)Cc1ccncc1,-2,-8,11,x,x,-17,x,
Cc1sc2nc(N3CCOCC3)[nH]c(=O)c2c1-c1ccccc1,-2,-7,16,36,-5,-14,x,
C[C@@H]1CC[C@]2(O[C@H](CCO)C[C@@H](O)[C@@H]2O)O1,1,8,-25,-9,-6,-12,x,
COc1ccc(/C=C/C(=O)c2cc(F)ccc2OC(=O)c2ccccc2C)cc1OC,50,15,61*,25,-23,49,66*,FLuc counter=117*
COc1ccc(NC(=O)c2c(C(F)(F)F)nn(C)c2SCc2ccccc2Cl)cc1,0,13,9,2,15,2,x,
COc1ccc(N(CC(=O)NCCC2=CCCCC2)S(C)(=O)=O)cc1,-6,3,5,10,2,-18,x,
Cc1cc(-c2ccccc2)nc2cc(C(=O)N(Cc3ccccc3)Cc3ccccc3)nn12,19,7,51*,2,29,83*,1,
Cc1cc(C(=O)CN2C(=O)NC(C)(c3ccccc3)C2=O)c(C)n1CC1CCCO1 (centres undefined),0,0,12,-4,-7,x,x,
CCN(CC)S(=O)(=O)c1cccc(C(=O)N/N=C/c2cccc(O)c2O)c1,42,22,60*,-2,3,98*,66*,FLuc counter=39*
Cc1cccc(NC(=O)c2nc[nH]c2C(=O)N[C@@H](Cc2ccccc2)C(=O)OC(C)(C)C)c1,13,15,64*,5,17,-19,26,
CC(=O)c1ccc(NC(=S)NC(C)CCc2ccccc2)cc1 (centres undefined),2,6,-3,-14,11,22,x,
O=C(c1cccc(N2C(=O)C3C4C=CC(C4)C3C2=O)c1)N1CCCCCC1 (centres undefined),x,-7,9,13,-8,-6,x,
CN(C)c1nc(N(C)C)n(C(=O)c2ccc(F)cc2)n1,3,11,-2,-18,-9,0,x,
CN(C)CC(CCCCC(CN(C)C)C(=O)c1ccccc1)C(=O)c1ccccc1 (centres undefined),x,35,56*,-29,21,x,43*,FLuc counter=54*
Cc1ccc2nc(NC(=O)/C=C/c3ccc4c(c3)OCO4)sc2c1,84*,1,78*,-6,-13,49,22,
O=C(NN1c2ccccc2CCc2ccccc21)c1ccccc1Br,16,-4,21,-20,-20,2,x,
SMILES,Beta apoptosis,NLRP3 yeast inh,Mdm2 MdmX PPI,Calb FLC,T cruzi repl,CSC inhib,Mdm2 MdmX conf,others
Cc1cc(NS(=O)(=O)c2ccccc2)c(C)c(Cl)c1O,12,-31,-7,27,-11,0,x,
Cc1cccc(-c2cc(C(=O)Nc3sc(C)c(C)c3C(N)=O)c3ccccc3n2)c1,18,10,23,u,29,37,x,
CCC1=Nc2cc(C(=O)NCCN3CCCC3)ccc2Sc2ccccc21,-5,3,28,4,18,-6,x,
O=S(=O)(NC1=NCCC1)c1ccc(F)cc1,-1,-6,-24,0,-7,-6,x,
CCCN(C(=O)CCl)C1=CCCCC1,-5,8,85*,-3,26,-11,27,
Nc1ccc(S(=O)(=O)c2ccccc2)nc1,-6,-1,5,-1,-4,-11,x,
O=C(/C=C/c1ccc2ccccc2n1)N1CCN(S(=O)(=O)c2ccccc2F)CC1,-1,16,76*,0,3,20,80*,FLuc counter=25
Cc1cccc(-n2cnc3c(c2=O)c2nc4ccccc4nc2n3Cc2ccco2)c1,8,4,54*,9,-14,41,26,
O=C(N/N=C/c1cccc(Cl)c1Cl)Nc1ccccc1,-7,17,-92,10,1,-6,x,
O=C(N/N=C/c1sc(N2CCOCC2)nc1-c1ccccc1)c1cccc(S(=O)(=O)N2CCOCC2)c1,113*,19,76*,98*,37,24,70*,FLuc counter=43*
O=C(CN1C(=O)/C(=C/c2ccc(Cl)cc2)SC1=S)NC1C=CS(=O)(=O)C1 (centres undefined),3,-8,15,3,-7,-1,x,
COc1ccc(CCNC(=O)c2cc3c(=O)n4ccccc4nc3n(Cc3ccco3)c2=N)cc1OC,x,17,62*,3,31,-12,41*,FLuc counter=26
COc1cccc(OCCOCC(O)CN2CCN(Cc3ccc(Cl)cc3)CC2)c1 (centres undefined),-5,19,21,-4,26,-2,x,
Cc1ccc(NC(=O)CSc2nc3ccccc3c(=O)n2CCCN2CCCCC2)cc1C,7,2,75*,u,48,11,40*,FLuc counter=62*
COc1cccc(/C=N/Nc2cc(-n3nc(C)cc3-c3ccccc3)ncn2)c1O,x,13,59*,82*,33,x,78*,FLuc counter=50*
O=C(CSc1nnc(COc2ccc(Cl)cc2)o1)N1CCOCC1,-6,-14,-17,-1,-4,-10,x,
CC1=NN(c2cccc(C(=O)O)c2)C(=O)/C1=C\C=C/c1ccccc1,x,-17,65*,u,-29,x,15,
